Bioassay records from PubChem.
The list is not random: actives were taken first. Their share in the collection is about 1.9%.
sPLA2-III inh: Blocks human group III sPLA2 activity; QFRET BODIPY PC-A2 liposome hydrolysis, fluorescence; inhibition, % at 12.2 µM; actives 0.56% (n = 370,000);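 active means inhibition above mean plus 3 SD of compounds lying within the high and low control bounds, cut at about 19% in these data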
PLC-gamma1 inh: blocks human PLC-gamma1 enzyme activity. inhibition, % at 12.2 µM. actives 0.84% (n = 370,000). AID 720700. P19174. purified PLC-gamma1, fluorogenic substrate, fluorescence; in the data active means inhibition above about 9.5%
TbMetRS inhib: blocks T. brucei methionyl-tRNA synthetase activity | inhibition, % at 11.9 µM | purified T. brucei MetRS, ATP depletion, Kinase-Glo luminescence | AID 624268 | actives 0.4% (n = 360,000);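 active means inhibition above a per-plate cutoff of the control wells' mean inhibition plus 3 SD, cut at about 5.5% in these data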
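Dosing: 11.9 µM compound single dose, 0.9% DMSO; Assay system: purified T. brucei MetRS enzyme; Measured by: Kinase-Glo luciferase luminescence reporting remaining unconsumed ATP; Schedule: 15 min plus 2 h at 25 °C.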
DAGLB inhibitor: diacylglycerol lipase beta (human) inhibition | HEK293T DAGLB membrane lysate, EnzChek fluorogenic substrate | AID 504411 | Q8NCG7 | actives 0.059% (n = 340,000) | inhibition, % at 5.17 µM; in the data active means inhibition above about 34%
PLC-beta3 inh: PLC-beta3 (human) inhibition, primary screen; Q01970; Purified PLC-beta3, fluorogenic substrate, fluorescence; inhibition, % at 12.2 µM; actives 0.18% (n = 370,000); AID 720704; in the data active means inhibition above about 11%
Target sequence (Q01970 whole entry, looked up): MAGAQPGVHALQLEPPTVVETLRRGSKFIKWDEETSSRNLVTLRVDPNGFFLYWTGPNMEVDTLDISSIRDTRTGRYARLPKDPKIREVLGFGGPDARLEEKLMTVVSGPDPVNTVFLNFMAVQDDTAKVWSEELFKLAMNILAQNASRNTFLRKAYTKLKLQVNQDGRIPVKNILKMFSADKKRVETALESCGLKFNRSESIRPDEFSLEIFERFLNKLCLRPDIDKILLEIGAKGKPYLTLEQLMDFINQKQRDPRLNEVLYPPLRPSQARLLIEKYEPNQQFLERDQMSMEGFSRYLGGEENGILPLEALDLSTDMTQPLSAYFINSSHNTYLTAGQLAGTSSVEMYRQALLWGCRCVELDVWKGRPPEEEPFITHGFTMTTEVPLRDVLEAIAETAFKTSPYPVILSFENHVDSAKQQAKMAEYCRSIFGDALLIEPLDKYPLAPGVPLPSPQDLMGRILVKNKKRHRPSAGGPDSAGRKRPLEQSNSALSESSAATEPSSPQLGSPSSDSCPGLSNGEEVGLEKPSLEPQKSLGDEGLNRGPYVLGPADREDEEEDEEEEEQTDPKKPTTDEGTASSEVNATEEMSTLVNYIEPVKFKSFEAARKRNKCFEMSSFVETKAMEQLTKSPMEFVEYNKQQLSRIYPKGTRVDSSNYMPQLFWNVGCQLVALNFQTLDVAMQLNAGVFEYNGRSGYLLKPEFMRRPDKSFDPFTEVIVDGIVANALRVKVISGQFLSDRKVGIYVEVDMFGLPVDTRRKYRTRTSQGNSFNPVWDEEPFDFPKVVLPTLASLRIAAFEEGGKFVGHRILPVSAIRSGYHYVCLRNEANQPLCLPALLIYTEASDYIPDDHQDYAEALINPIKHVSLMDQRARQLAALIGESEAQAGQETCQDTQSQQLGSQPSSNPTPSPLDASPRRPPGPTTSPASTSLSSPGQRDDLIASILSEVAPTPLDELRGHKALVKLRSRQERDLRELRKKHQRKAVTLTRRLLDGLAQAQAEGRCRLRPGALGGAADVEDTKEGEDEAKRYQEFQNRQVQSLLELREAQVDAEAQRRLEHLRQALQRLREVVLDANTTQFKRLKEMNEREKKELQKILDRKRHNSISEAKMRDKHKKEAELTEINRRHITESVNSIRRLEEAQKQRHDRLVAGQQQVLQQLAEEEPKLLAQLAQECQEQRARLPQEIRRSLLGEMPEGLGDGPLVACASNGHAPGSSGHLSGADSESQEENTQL
hGIII sPLA2 conf: human GIII-sPLA2 inhibition, confirmation. recombinant hGIII-sPLA2, BODIPY PC-A2 QFRET fluorescence. shares compounds with sPLA2-III inh. actives 34% (n = 2,000). AID 743280. inhibition, % at 12.2 µM;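 active means mean inhibition across triplicates above the hit cutoff set in the earlier primary screen, cut at about 19% in these data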
BODIPY interf: counter-screen for HGIII-sPLA2 inhibitors: 535nm fluorescence interference; shares compounds with sPLA2-III inh; BODIPY FL product fluorescence interference, QFRET; inhibition, % at 12.2 µM; actives 8.5% (n = 2,000); AID 743282;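 active means average inhibition above the solvent-only control mean plus 3 SD, cut at about 6% in these data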
535nm interf DR: 535nm optical interference dose response, HGIII-sPLA2 counter-screen | shares compounds with sPLA2-III inh | BODIPY FL product fluorescence interference, cell-free | 240 tested, under 10 active | IC50, µM;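 active means IC50 at or below 10 µM; inactive means IC50 above 10 µM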
Hits are given with their value; - = inactive; . = no result shown.

SMILES | sPLA2-III inh | PLC-gamma1 inh | TbMetRS inhib | DAGLB inhibitor | PLC-beta3 inh | hGIII sPLA2 conf | BODIPY interf | others
O=C(NC1CCCC1)c1cc(-c2ccc(Cl)cc2)on1 | 19 | - | - | - | - | - | -
CC(C)c1cc(C(=O)NCc2ccc(F)cc2)c(N)s1 | 21 | - | - | . | - | 24 | -
CCC(C(=O)OCCOCCN(CC)CC)c1ccccc1 (stereo not given) | 20 | - | - | . | - | - | -
Nc1[nH]c(C(=O)c2ccc(Br)cc2)c(-c2ccccc2Cl)c1C(=O)NCCc1c[nH]c2ccccc12 | - | - | . | . | - | . | .
c1ccc(Cc2cnc(N3CCN(Cc4cccc(-c5ccsc5)n4)CC3)nc2)cc1 | - | - | . | . | - | . | .
CCC1(c2ccccc2)NC(=S)N(c2cccc(C)c2C)N1 (stereo not given) | 19.8 | - | - | - | - | 22.2 | -
N#CC(C#N)=c1ccc2c(c1)NC1(CCCCC1)N=2 | 38 | - | - | - | - | 61 | 18
O=C(NCc1ccccc1)C1=C[C@H](c2ccc(C(F)(F)F)cc2)C[C@H](OCCCCO)O1 | - | - | - | - | - | . | .
COc1ccccc1N1CCN(N=Cc2ccccc2Br)CC1 | 19 | - | . | . | - | - | -
CC(=O)Nc1ccc(-c2csc(NNC(=O)c3ccccc3)n2)cc1 | 33 | - | - | - | - | 22 | -
O=S1(=O)c2ccc(N3CCSCC3)cc2Oc2ccccc2CN1Cc1cn(Cc2ccc(F)cc2)nn1 | - | - | . | . | - | . | .
N=C1C(c2nc3ccccc3[nH]2)=C(O)CN1c1ccccc1 | 22 | - | - | - | - | - | -
CC(C)Oc1ccc(C(=O)Nc2ccc(N(C)C)cc2)cc1 | 19 | - | - | - | - | - | -
Cc1c(NC(=O)COc2cccc3c2OC(C)(C)C3)c(=O)n(-c2ccccc2)n1C | - | - | - | - | - | . | .
COC(=O)C1=C(C)N(Cc2ccccc2)C(=NCc2cccc(C(F)(F)F)c2)N[C@H]1c1cccc(C(F)(F)F)c1 | . | . | - | - | . | . | .
CC(=O)CC[C@H]1CC[C@]2(CCCN(C(=O)c3ccccc3)C2)O1 | - | - | . | . | - | . | .
O=[N+]([O-])c1ccccc1C(=Nc1ccccc1)c1c(O)cc(O)cc1O | 26 | - | - | - | - | - | -
C[C@@H]1C=CCCO[C@]12C(=O)N(CC1CC1)c1ccccc12 | - | - | . | . | - | . | .
CCCCC(=O)NC(c1ccc(N(C)C)cc1)c1ccc2cccnc2c1O (stereo not given) | 38 | - | - | - | - | 26 | -
CC(C)C(=O)N1CCC(Oc2cccnc2)CC1 | - | - | . | . | - | . | .
CC(=O)NC(c1ccc(Cl)cc1Cl)c1ccc2cccnc2c1O (stereo not given) | 19 | - | - | - | - | 23 | -
CCCCN(C)S(=O)(=O)c1c(C)[nH]c(=O)[nH]c1=O | 19 | - | - | - | - | - | -
O=[N+]([O-])c1ccc(O)c(N=Cc2sc3ccccc3c2O)c1 | 26 | - | - | - | - | 36 | - | 535nm interf DR=-
Cc1cc(NS(=O)(=O)c2ccc(NC(=O)CSc3nnc(-c4ccncc4)n3-c3ccccc3)cc2)nc(C)n1 | - | - | . | . | - | . | .
O=S1(=O)c2ccc(N3CCSCC3)cc2Oc2ccccc2CN1Cc1cn(Cc2cccc(C(F)(F)F)c2)nn1 | - | - | . | . | - | . | .
SMILES | sPLA2-III inh | PLC-gamma1 inh | TbMetRS inhib | DAGLB inhibitor | PLC-beta3 inh | hGIII sPLA2 conf | BODIPY interf | others
CCC(C)N(C(=O)Cn1nc(Cc2ccncc2)c2ccccc2c1=O)C(C)CC (stereo not given) | - | - | . | . | - | . | .
Nn1c(SCC(=O)Nc2ccc(OCc3ccccc3)cc2)nnc1-c1cc(-c2ccc(F)cc2)n[nH]1 | - | - | . | . | - | . | .
O=C(N/N=C/c1ccc(Cl)cc1)c1n[nH]c2c1CCCC2 | 21 | - | - | - | - | - | -
Cc1nn(-c2ccccc2)c2sc(C(=O)NCC3CCCO3)cc12 (stereo not given) | - | - | . | . | - | . | .
COC(=O)CCC[C@H](C)[C@@H](NS(=O)(=O)c1ccc(C)cc1)C(C)(C)C | - | - | . | . | - | . | .
COc1ccc(CN2CCC(CNC(=O)Nc3ccc(C)c(F)c3)CC2)cc1 | - | - | . | . | - | . | .
COc1ccc(NC(=S)c2ccccc2)cc1 | - | - | - | - | - | . | .
COC(=O)[C@]12C[C@H](CC(=O)NCC34CC5CC(CC(C5)C3)C4)C(=O)N(Cc3cccc4ccccc34)C1=C[C@H](C(C)C)O[C@@H]2C1CC1 | - | - | . | . | - | . | .
CC(C)c1ccc(NC(=O)Nc2nc(C(N)CCc3ccccc3)cs2)cc1 (stereo not given) | 21 | - | - | . | - | - | -
Cc1cc(C(=O)NCC(=O)OCC(=O)N(C(C)C)C(C)C)ccc1[N+](=O)[O-] | 21.3 | - | - | - | - | - | -
Cn1cccc1CC(=O)NNC(=S)Nc1ccc(Cl)cc1 | 24 | - | - | - | - | 27 | -
C/C=C/c1ccc([C@H]2[C@@H](CN(CC(C)C)S(=O)(=O)c3ccccc3[N+](=O)[O-])N(C(=O)Nc3cccc(OC)c3)[C@H]2CO)cc1 | - | - | . | . | - | . | .
CCCc1nc2c(C)cc(Br)cn2c1Cc1cccc(Cl)c1 | - | - | . | . | - | . | .
CCN(CC)C(=O)CC[C@H]1CC[C@]2(CCCN(C(=O)c3ccco3)C2)O1 | - | - | . | . | - | . | .
COc1ccc(C(=O)c2coc(-c3ccccc3C(=O)O)c2C(=O)O)cc1 | 19 | - | - | - | - | - | -
C=CCNC(=O)CNS(=O)(=O)c1ccc(F)cc1 | 20 | - | - | - | - | - | -
COC(=O)[C@]12C[C@H](CC(=O)N3CCCCC3)C(=O)N(CCC3=CCCCC3)C1=C[C@H](C(C)(C)C)O[C@@H]2C | - | - | . | . | - | . | .
CCCc1cc(C(=O)NNC(=S)NCC2CCCO2)cs1 (stereo not given) | 23 | - | - | - | - | - | -
COc1cc(/C=N/n2c(COc3ccccc3)n[nH]c2=S)cc(OC)c1OC(C)=O | 23.9 | - | - | - | - | - | -
O=C(O)C1CSC2c3ccccc3C(=O)N12 (stereo not given) | 20 | - | - | - | - | - | -
CCN(CC)c1ccc(C(NC(=O)C(C)C)c2ccc3cccnc3c2O)cc1 (stereo not given) | 36 | - | - | - | - | 23 | -
O=C(Nc1ccc(Cl)cc1)c1ccc(-n2cccn2)c([N+](=O)[O-])c1 | - | - | - | - | - | . | .
Cc1nn(C)c(-c2n[nH]c(=S)n2-c2ccccc2)c1Cl | 25.8 | - | - | - | - | 24.0 | -
COc1ccc(S(=O)(=O)NN(C)C)cc1N(C)S(=O)(=O)c1ccc(Cl)cc1 | - | - | - | - | - | . | .
CCCCC(=O)NC(c1ccccc1OC)c1ccc2cccnc2c1O (stereo not given) | 31 | - | - | - | - | 28 | - | 535nm interf DR=-
SMILES | sPLA2-III inh | PLC-gamma1 inh | TbMetRS inhib | DAGLB inhibitor | PLC-beta3 inh | hGIII sPLA2 conf | BODIPY interf | others
CC1(C)CC(N2CCCC2)=CC(=[N+]2CCCC2)C1 | - | - | - | - | - | . | .
O=c1oc(-c2cccc(C(F)(F)F)c2)nn1-c1ccc(C(F)(F)F)cn1 | 21 | - | - | - | - | 42 | 25
COc1cc(/C=N/Nc2nc3ccccc3[nH]c2=O)ccc1O | - | - | - | - | - | . | .
COc1ccccc1OCC(=O)Nc1cccc(S(=O)(=O)NC2=NCCCCC2)c1 | - | - | - | - | - | . | .
O=c1ccn([C@@H]2O[C@H](CNCC3=Cc4cc(O)ccc4OC3)[C@@H](O)[C@H]2O)c(=O)[nH]1 | 20 | - | - | - | - | - | -
COc1cccc(C(=O)Oc2cc3c4c(c2)C(C)=CC(C)(C)N4C(=O)C3=O)c1 | 32 | - | - | - | - | 53 | - | 535nm interf DR=-
